ChEMBL document CHEMBL1158339, “Synthesis and anti-microbial screening of some Schiff bases of 3-amino-6,8-dibromo-2-phenylquinazolin-4(3H)-ones” (2009)
≈ marks a conversion by molar mass, not a printed value.

How the values were obtained:
Pseudomonas aeruginosa = experiment: microbe, parasite or virus in culture; settings: ATCC 2853, 24 h, read-out: IZ
Micrococcus luteus [1] = experiment: Antibacterial activity against Micrococcus luteus ATCC 4698 at 100 ug/disk after 24 hrs by paper disk diffusion technique; type: functional; settings: NCTC 2665, 24 h, read-out: IZ
Staphylococcus aureus [2] = experiment: Antibacterial activity against Staphylococcus aureus ATCC 9144 after 24 hrs by agar streak dilution method; type: functional; settings: ATCC 9144, 24 h
Procedure, shortened: (§1)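 Agar streak dilution MIC. Stock […] in dimethyl formamide. Graded quantities go into molten sterile nutrient agar, poured at 40–50 °C to 3–4 mm depth and left to solidify. Plates are streaked with about 10⁵ cfu/ml bacterial suspension and incubated 24 h at 37 °C. MIC is the lowest concentration with no visible growth.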

Klebsiella pneumoniae [3] = experiment: microbe, parasite or virus in culture; settings: ATCC 11298, 24 h, read-out: IZ
Bacillus cereus [4] = experiment: Antibacterial activity against Bacillus cereus ATCC 11778 after 24 hrs by agar streak dilution method; type: functional; settings: ATCC 11778, 24 h
Procedure, shortened: as §1

[5] = test system: Staphylococcus epidermidis; experiment: microbe, parasite or virus in culture; settings: ATCC 155, 24 h, read-out: IZ
Klebsiella pneumoniae [6] = experiment: Antibacterial activity against Klebsiella pneumoniae ATCC 11298 after 24 hrs by agar streak dilution method; type: functional; settings: ATCC 11298, 24 h
Procedure, shortened: as §1

Escherichia coli = experiment: microbe, parasite or virus in culture; settings: ATCC 25922, 24 h, read-out: IZ
[7] = test system: Staphylococcus epidermidis; experiment: Antibacterial activity against Staphylococcus epidermidis ATCC 155 after 24 hrs by agar streak dilution method; type: functional; settings: ATCC 155, 24 h
Procedure, shortened: as §1

Staphylococcus aureus [8] = experiment: microbe, parasite or virus in culture; settings: ATCC 9144, 24 h, read-out: IZ
Micrococcus luteus [9] = experiment: Antibacterial activity against Micrococcus luteus ATCC 4698 after 24 hrs by agar streak dilution method; type: functional; settings: NCTC 2665, 24 h
Procedure, shortened: as §1

Bacillus cereus [10] = experiment: Antibacterial activity against Bacillus cereus ATCC 11778 at 100 ug/disk after 24 hrs by paper disk diffusion technique; type: functional; settings: ATCC 11778, 24 h, read-out: IZ

Work on `O=C(O)c1cn(C2CC2)c2cc(N3CCNCC3)c(F)cc2c1=O` [CIPROFLOXACIN] yielded a zone of inhibition at 100 µg/disc (Pseudomonas aeruginosa) of 33 mm, a zone of inhibition at 100 µg/disc (Micrococcus luteus [1]) of 30 mm and an MIC (Staphylococcus aureus [2]) of 0.2 µg/mL (≈ 0.604 µM). It also gave a zone of inhibition at 100 µg/disc (Klebsiella pneumoniae [3]) of 33 mm, an MIC (Bacillus cereus [4]) of 0.3 µg/mL (≈ 0.905 µM) and a zone of inhibition at 100 µg/disc [5] of 31 mm. For the same compound, the MIC (Klebsiella pneumoniae [6]) was 0.1 µg/mL (≈ 0.302 µM), the zone of inhibition at 100 µg/disc (Escherichia coli) was 32 mm and the MIC [7] was 0.39 µg/mL (≈ 1.18 µM). For the same compound, the zone of inhibition at 100 µg/disc (Staphylococcus aureus [8]) was 29 mm, the MIC (Micrococcus luteus [9]) was 0.1 µg/mL (≈ 0.302 µM) and the zone of inhibition at 100 µg/disc (Bacillus cereus [10]) was 29 mm.
